Experimental data from different studies.
Target: G protein-coupled receptor kinase 4 (GRK4, Homo sapiens, UniProt P32298)

`O=C(c1ccc(Nc2ncc(Cl)c(-c3ccc(Cl)s3)n2)cc1)N1CCC(N2CCCC2)CC1` has a remaining binding of 1.1% (binding, competition with immobilised ligand; 1 µM).
`CC1CCCN1c1nccc(-c2cnn3ncccc23)n1` (stereo not drawn) has a remaining binding of 75% (binding; 1 µM).
For `CCCOc1ccc([C@@H]2[C@@H](C(=O)O)[C@H](c3ccc4c(c3)OCO4)CN2CC(=O)Nc2c(CC)cccc2CC)cc1`, the remaining binding was 100% (cell-free assay, competition with immobilised ligand; 1 µM).
For `C[C@@H](c1ccc(-n2cnc3c(N)ncnc32)cc1)N1CCc2nn(C)c(Cc3ccccc3)c2C1=O`, the remaining binding was 59% (binding, competition with immobilised ligand; 0.1 µM).
`CN(C)c1ncc(F)c(-c2cnn3ncccc23)n1` has a remaining binding of 100% (binding; 1 µM).
For `COc1ncc2cc3ccccc3nc2c1C#N`, the remaining binding was 99% (cell-free assay, competition with immobilised ligand; 5 µM).
For `CN(C)C(=O)Cn1cc(-c2nc([C@@](C)(c3ccc(-c4cnc(N)nc4)cc3)C3CC3)no2)cn1`, the remaining binding was 86% (cell-free assay, competition with immobilised ligand; 1 µM).
With `FC(F)(F)Oc1cccc(-c2cnc3ccc(-c4ccncc4)nn23)c1` the remaining binding was 43% (cell-free assay, competition with immobilised ligand; 5 µM).
`CCCCN(CCCC)C(=O)CN1C[C@H](c2cc(OC)c3c(c2)OCO3)[C@@H](C(=O)O)[C@@H]1CC(C)(C)CCC` has a remaining binding of 100% (cell-free assay, competition with immobilised ligand; 1 µM).
`CNC(=O)[C@@H]1CC[C@@H](n2c(-c3ccc4cnccc4c3)nc3ccc(C(=O)NCc4cccc(C(N)=O)c4)cc32)C1` gave a remaining binding of 93% (binding, competition with immobilised ligand; 1 µM).
With `CN(C)c1nccc(-c2cnn3ncccc23)n1` the remaining binding was 100% (binding; 1 µM).
For `O=C1CCc2cc(Nc3cc(OC4CCOCC4)c([N+](=O)[O-])cc3Cl)ccc2N1`, the remaining binding was 100% (cell-free assay, competition with immobilised ligand; 1 µM).
The remaining binding of `COc1ccnn2ncc(-c3ccnc(N(C)C)n3)c12` is reported as 79% (binding; 1 µM).
`O=C(Nc1c[nH]nc1C(=O)NC1CCNCC1)c1cc(F)cc(F)c1` has a remaining binding of 100% (binding, competition with immobilised ligand; 1 µM).
The remaining binding of `C[C@@]1(Cc2ccc(C#N)cc2)C(=O)N(c2cc(Cl)cc(Cl)c2)c2ncc(C(=O)NC3(c4nc(C5CCC5)no4)CC3)n21` is reported as 100% (cell-free assay, competition with immobilised ligand; 1 µM).
For `N[C@H]1CCN(c2nccc(-c3cnn4ncccc34)n2)C1`, the remaining binding was 75% (binding; 1 µM).
`O=C(NCCCN1CCOCC1)c1ccc(Nc2ncc(Cl)c(-c3ccc(Cl)s3)n2)cc1` gave a remaining binding of 2.7% (binding, competition with immobilised ligand; 1 µM).
For `O=C(Nc1cccnn1)N1CC(C/C=C/c2cncc(Oc3ccc(C(F)(F)F)cn3)n2)C1`, the remaining binding was 100% (cell-free assay, competition with immobilised ligand; 1 µM).
`Cc1cnc(Nc2ccc(C(=O)N3CCC(N4CCCC4)CC3)cc2)nc1-c1cc2ccccc2s1` has a remaining binding of 41% (binding, competition with immobilised ligand; 1 µM).
`C[C@@H]1CCN(c2nccc(-c3cnn4ncccc34)n2)C1` has a remaining binding of 56% (binding; 1 µM).
The remaining binding of `c1cncc(-c2cccc(Nc3nccc(NC4CCCCC4)n3)c2)c1` is reported as 56% (binding, competition with immobilised ligand; 10 µM).
